Test results taken from paper PMC9290342 (Clinical Pharmacology in Drug Development, 2021).
Like-named read-outs stand apart in the source and are kept apart here.

What was measured:
[1] = format: in vivo, human; conditions: for tmax, total methylprednisolone: median (minimum‐maximum)
Procedure, shortened: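 Oral methylprednisolone tablets were given to healthy in-clinic volunteers, with serial whole-blood sampling over 24 h after dosing on study days 1 and 4. Plasma total methylprednisolone was quantified by validated LC–MS/MS. The PK population comprised subjects with at least 4 consecutive quantifiable concentrations. Parameters were summarized descriptively.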

[2] = Plasma pharmacokinetics of free methylprednisolone after oral methylprednisolone; format: in vivo, human; conditions: oral 32 mg daily; for tmax, free methylprednisolone: median (minimum‐maximum)
[3] = tested on: steroidogenic concentration (CSG = 5 × ConcMPD + ConcCortisol); experiment: Steroidogenic exposure; format: in vivo, human; conditions: oral methylprednisolone 32 mg daily
Procedure, shortened: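 After oral methylprednisolone on days 1 and 4, plasma total and free methylprednisolone were measured over 24 h by LC–MS/MS, alongside serum total and plasma free cortisol. Steroidogenic concentration was CSG = 5 × methylprednisolone concentration + cortisol concentration. AUEC24SG was derived noncompartmentally from actual sampling times, in subjects belonging to both the PK and PD populations.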

[4] = Safety: adverse events, examinations, laboratory tests; format: in vivo, human; conditions: n = 16 subjects per study drug group
Procedure, shortened: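 The safety population comprised every subject given ≥1 dose. Assessments throughout the study covered AEs, TEAEs (events after the first dose through study completion), serious TEAEs, physical examinations, vital signs, 12‑lead ECGs and clinical laboratory tests. Results were summarized descriptively.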

[5] = every 1 mg of methylprednisolone is equivalent to 5 mg of cortisol; cited from earlier work
[6] = oral 32 mg daily, plasma, day 1, mean (SD), n = 16
[7] = oral 32 mg daily, plasma, day 4, mean (SD), n = 14
[8] = plasma, day 1, mean (SD), n = 16

Which results are given for `C[C@H]1C[C@@H]2[C@H]([C@@H](O)C[C@@]3(C)[C@H]2CC[C@]3(O)C(=O)CO)[C@@]2(C)C=CC(=O)C=C12` [Methylprednisolone, methylprednisolone]?
RAUC0‐24 (accumulation ratio), total methylprednisolone ([1]; oral 32 mg daily, AUC0-24 on day 4 divided by AUC0-24 on day 1, mean): 0.9; time of mean peak plasma total methylprednisolone concentration (mean profile) ([1]; oral 32 mg daily, after oral dosing): around 2 hours; AUC0‐inf, total methylprednisolone [1, 6]: n = 16 1030 (380) ng • h/mL; AUC0‐last, total methylprednisolone [1, 6]: n = 16 1020 (381) ng • h/mL; t½, total methylprednisolone [1, 6]: n = 16 2.2 (0.6) h; t½, total methylprednisolone ([1]; oral 32 mg daily, plasma, day 1, mean (SD), n = 16, listed as methylprednisolone): 2.2 h; tmax, total methylprednisolone ([1]; oral 32 mg daily, plasma, day 1, n = 16): n = 16 2.0 (2.0‐4.0) h; AUC0‐last, total methylprednisolone [1, 7]: n = 14 919 (297) ng • h/mL; t½, total methylprednisolone [1, 7]: n = 14 2.4 (0.7) h; t½, total methylprednisolone ([1]; oral 32 mg daily, plasma, day 4, mean (SD), n = 14, listed as methylprednisolone): 2.4 h; tmax, total methylprednisolone ([1]; oral 32 mg daily, plasma, day 4, n = 14): n = 14 2.0 (1.0‐4.0) h; Cmax, total methylprednisolone ([1]; oral methylprednisolone 32 mg daily, plasma, LC-MS/MS, day 4, mean (SD), n = 14): n = 14 188.0 (40.0) ng/mL; time of mean peak plasma free methylprednisolone concentration (mean profile) ([2]; after oral dosing): 2 h; Cmax, free methylprednisolone ([2]; plasma, LC-MS/MS, day 4, mean (SD), n = 15): n = 15 21.9 (5.4) ng/mL; AUC0‐inf, free methylprednisolone [2, 8]: n = 16 106 (36) ng • h/mL; AUC0‐last, free methylprednisolone [2, 8]: n = 16 104.0 (35.2) ng • h/mL; t½, free methylprednisolone [2, 8]: n = 16 1.9 (0.5) h; t½, free methylprednisolone ([2]; plasma, day 1, mean (SD), n = 16, listed as methylprednisolone): 1.9 h; tmax, free methylprednisolone ([2]; plasma, day 1, n = 16): n = 16 2.0 (1.0‐4.0) h; t½, free methylprednisolone ([2]; plasma, day 4, mean (SD), n = 13): n = 13 2.0 (0.5) h; t½, free methylprednisolone ([2]; plasma, day 4, mean (SD), n = 13, listed as methylprednisolone): 2.0 h; AUC0‐last, free methylprednisolone ([2]; plasma, day 4, mean (SD), n = 15): n = 15 89.5 (27.3) ng • h/mL; tmax, free methylprednisolone ([2]; plasma, day 4, n = 15): n = 15 2.0 (1.0‐4.0) h; plasma total AUEC24SG ([3]; day 1, mean (SD 1770.0)): 6480.0 ng·h/mL; plasma free AUEC24SG ([3]; day 4, mean (SD 136.0)): 492.0 ng·h/mL; plasma total AUEC24SG ([3]; day 4, mean (SD 1330.0)): 5440.0 ng·h/mL; Any TESAE [4]: 0 n (%); Subjects with any TEAE [4]: 10 (62.5) n (%); TEAE: Contusion [4]: 1 (6.3) n (%); TEAE: Dysuria [4]: 0 n (%); TEAE: Headache [4]: 2 (12.5) n (%); TEAE: Heart palpitations [4]: 2 (12.5) n (%); TEAE: Injection site reaction [4]: 0 n (%); TEAE: Insomnia [4]: 0 n (%); TEAE: Somnolence [4]: 0 n (%); TESAE: Pulmonary embolism [4]: 0 n (%); AEs ([4]; number of adverse events): 17 n; potency relative to cortisol (times more potent) [5]: 5 times
